PolyA inh: inhibitors of polyadenylation in S. cerevisiae; S. cerevisiae SKY197-pL101 polyadenylation reporter, beta-gal luminescence; efflux-impaired pdr1/pdr3 knockout yeast; score 100 = 6 SD above DMSO; activity score, % at 12 µM; 300,000 tested, 0.02% active; AID 1875;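 active means lowest replicate activity score at least 50, where 100 means six control SD above control mean; inconclusive means lowest score under 50 but half or more replicates reach 50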;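 further: yeast exposed to compound for 9 h at 30 °C; higher score means more reporter readthrough which indicates perturbed polyadenylation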
HIF act: HIF pathway transcriptional activation. activation, % at 7.5 µM (by protocol). AID 1910. U2OS HRE-luciferase reporter, luminescence; normalized: DMSO 0%, desferrioxamine 100%. 300,000 tested, 0.32% active;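 active means mean activation of at least 10% of the iron chelator positive control signal, with at least half of replicates also reaching 10%; inconclusive means mean and replicate majority disagree about reaching 10%; inactive means mean and most replicates under 10%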
Beta apoptosis: beta cell apoptosis inhibition; INS-1E cytokine-induced death, ATP luminescence, 48 h; percent of positive-control rescue, neutral wells zero; protection from apoptosis, % (concentration not given with the values); 300,000 tested, 0.8% active; AID 435005;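 active means Every replicate reaches about 75%, or at least half do and their mean reaches it too, limit read from the data; inconclusive means At least half of replicates reach the limit but their mean does not; inactive means Under half of replicates reach the limit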;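 further: higher means more ATP so stronger rescue from cytokine killing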
Calb FLC: affects C. albicans growth with fluconazole | growth inhibition, % (concentration not given with the values) | C. albicans CaCi-2 (fluconazole-resistant clinical isolate) + fluconazole, Alamar Blue growth, 48 h | 300,000 tested, 0.57% active;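 active means growth inhibition above about 58% in most replicates, limit read from the data, passing the limit was not always enough; inconclusive means exactly half the replicates above a set limit; inactive means most replicates below a set limit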;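 further: all wells also contain fluconazole at 8 µg/ml as a sub-toxic cotreatment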
CSC inhib: cancer stem cell inhibition | cancer stem cell-like cells viability, luminescence | inhibition, % at 7.5 µM | 300,000 tested, 1.1% active; in the data active means inhibition above about 75%; inconclusive means no clear call, values can overlap the other calls; tested in HMLE shEcad cells
T cruzi repl: blocks replication of Trypanosoma cruzi; T. cruzi beta-gal in NIH3T3, luminescence, 90 h; inhibition, % (test concentration not listed); 300,000 tested, 1.4% active;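 active means mean inhibition across valid replicates above about 55%, limit read from the data; inconclusive means mean below that limit but half or more replicates reach it; inactive means mean below it, under half of replicates reach it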;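 further: signal also drops with host cell toxicity which is not excluded here; higher percent means less beta-gal luminescence so fewer parasites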
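compound dosing = single 50 nL compound addition per well in DMSO | material = NIH/3T3 host cells with β-galactosidase reporter T. cruzi | input = 5,000 host fibroblasts per well | timing = ≥90 h infection period, 3 h prior cell attachment | read-out basis = percent inhibition of parasite-derived β-gal signal | detection = GalScreen β-gal luminescence, detergent lysis, 60 min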
Of the large screens only hits and unclear results are named; the others gave an inactive call. A selection: hits, their analogues and other compounds. The true share with any hit is near 3.1%.

CN(C(=O)c1nn(C)c2c1CS(=O)(=O)c1ccccc1-2)c1cccc(Cl)c1	none
Cc1cc(C(=O)N/N=C/c2ccc([N+](=O)[O-])s2)c2ccccc2n1	T cruzi repl 61 (no result: CSC inhib)
O=[N+]([O-])c1cc(/C=N/NC(=S)Nc2ccccc2Cl)ccc1Cl	CSC inhib 83.9 (no result: PolyA inh, HIF act, T cruzi repl)
COc1ccccc1-c1cc(C(F)(F)F)nc(S(=O)(=O)CCCC(=O)NCc2ccc(F)cc2)n1	HIF act 26.2, CSC inhib 76.6
COc1ccc(NC(=O)Nc2ccc(Br)cn2)cc1	HIF act 40.4
CCCC1S/C(=N/N=C/c2ccco2)NC1=O (stereo not drawn)	none
Cc1ccccc1N(C(=O)CNC(=O)c1ccco1)C(C(=O)NC1CCCC1)c1ccncc1 (stereo not drawn)	none
O=C(O)Cc1ccc(NC(=O)Nc2ccc(Br)cc2)cc1	none
Cc1cccc(NC2=NC(=S)N(c3cccc(C(=O)O)c3)C23CCCCC3)c1	Calb FLC 104
CCCOc1ccc(/C=N/Nc2cccc([N+](=O)[O-])c2)c(O)c1	CSC inhib 112.9
COc1ccccc1-c1cc(C(F)(F)F)nc(S(=O)(=O)CCCC(=O)Nc2cc(C)on2)n1	none
COC(=O)C1=CN(Cc2ccc(OC)c(OC)c2)C=C(C(=O)OC)C1c1cccc(O)c1	T cruzi repl 58
CCN(CCCNC(=O)CCNC(=O)Cn1ccc2ccccc2c1=O)c1ccccc1	HIF act 32.5 (no result: Beta apoptosis, CSC inhib)
Cc1cccc(Nc2nc(N3CCOCC3)nc(N3CCOCC3)n2)c1	T cruzi repl 55.7
Cc1nc2ccccc2cc1OCc1ccc(Cl)cc1	Beta apoptosis 109 (no result: CSC inhib)
Cc1cc(C)c(NC(=O)CNC(=O)Cc2ccc(S(=O)(=O)N3CCOCC3)s2)c(C)c1	none (no result: PolyA inh, HIF act, Calb FLC, T cruzi repl)
COc1ccc(C)cc1NC(=O)CSc1nnc(COc2ccccc2)n1Cc1ccco1	none
CCN(Cc1nc(-c2ccc(OC)c(OC)c2)no1)C(=O)c1ccc2c(c1)OCO2	none (no result: Beta apoptosis)
CC1CC(C)CN(C(=O)CSc2nnc(-c3ccco3)o2)C1 (stereo not drawn)	none (no result: T cruzi repl)
Cc1ccc2c(c1)c1c3n2CCN=C3CCC1	none (no result: CSC inhib)
Cc1cc(C)n2nc(C(=O)NCc3cccc(C(F)(F)F)c3)nc2n1	T cruzi repl 75.8
CCOC(=O)c1cc2c(ccn2C)n1CC(=O)N1CCN(c2ccccc2)CC1	HIF act 288
CC1(C)C=Cc2c(ccc3c2OC[C@H](c2ccc(O)cc2O)C3)O1	CSC inhib 114 (no result: PolyA inh, HIF act, Calb FLC, T cruzi repl)
O=C(/C=C\Nc1ccc(Br)cc1)c1cccnc1	none
Cc1cccc(C)c1OCC(O)CN1CCc2ccccc2C1 (stereo not drawn)	none
O=C(N/N=C/c1ccccn1)c1ccc(NC(=O)c2cccc([N+](=O)[O-])c2)cc1	none
CCCN(CC1CCCO1)C(=O)c1cc(COc2ccc(F)cc2F)on1 (stereo not drawn)	none
COc1ccc(S(=O)(=O)Nc2ccc(O)c3ccccc23)cc1	Beta apoptosis 124 (no result: CSC inhib)
CCS(=O)(=O)N1CCC(C(=O)Oc2ccc(C)c(C)c2)CC1	none
CNC1=C(N(C(C)=O)c2ccc(Br)cc2)C(=O)c2ccccc2C1=O	Beta apoptosis 131.1, Calb FLC 102.7, CSC inhib 105.1, T cruzi repl 70.3
COC(=O)N/N=C/c1ccc([N+](=O)[O-])s1	none
CN(C)c1ccc(C2SCCN2C(=O)c2ccc([N+](=O)[O-])cc2)cc1 (stereo not drawn)	T cruzi repl 58
CCOc1ccc(CNCCCSc2ncccn2)cc1OC	none
Cc1ccc(C(C)C)c(OCC(O)CN2CCc3ccccc3C2)c1 (stereo not drawn)	Beta apoptosis 98
COc1ccc(C(O)P(=O)(OC(C)C)OC(C)C)c(OC)c1 (stereo not drawn)	none (no result: Beta apoptosis)
CCCn1c(N)c(NCCN2CCOCC2)c(=O)n(CC(=O)NCc2ccccc2)c1=O	none (no result: CSC inhib)
Cn1c(/C=N/Nc2nc3ccccc3[nH]2)nc2ccccc21	none
CC(Oc1cccc(Cl)c1)C(=O)Nc1nc(-c2ccccn2)cs1 (stereo not drawn)	T cruzi repl 60 (no result: Beta apoptosis)
COc1ccc(OC)c(N/C(C)=C/C(=O)c2ccncc2)c1	none
Cc1ccc2c(c1)N(CC(=O)N1CCCCC1c1cccnc1)C(=O)CO2 (stereo not drawn)	T cruzi repl 61
O=[N+]([O-])c1ccc(Nc2nc(N/N=C\c3ccc4c(c3)OCO4)nc(N3CCCCC3)n2)cc1	none
C#CCOC(=O)CCCC(=O)NCCCCCCCC	Calb FLC 109
CCOC(=O)N1CCN(CC(=O)Nc2nnc(C(F)(F)F)s2)CC1	none
CCCCCc1ccc(-c2cn(Cc3ccc(C)cc3)nn2)cc1	none
COc1ccc(C(NC(C)=O)c2cc(Cl)c3cccnc3c2O)cc1OC (stereo not drawn)	Beta apoptosis 95, T cruzi repl 57
CC(C)CN(C(=O)CCCOc1ccc(Cl)cc1Cl)c1c(N)n(Cc2ccccc2)c(=O)[nH]c1=O	none (no result: CSC inhib)
O=C(Nc1ccccc1)C(O)C(O)C(=O)Nc1ccccc1 (stereo not drawn)	none
Cc1onc(-c2c(Cl)cccc2Cl)c1COC(=O)c1ccc(Cl)cc1	none
CCCCCCCSc1nc(N)cc(=O)[nH]1	Calb FLC 103
O=C(CN1C(=O)CCC1=O)c1ccc(-c2ccccc2)cc1	none
CCN(C(=O)CCNC(=O)Cn1cnc2ccccc2c1=O)c1cccc(Cl)c1	none
CC(=O)c1cn(CCOc2cc(C)ccc2C)c2ccccc12	Beta apoptosis 88.9
CC1c2cc3c(cc2CCN1S(=O)(=O)c1ccccc1)OCCCO3 (stereo not drawn)	none
Cc1ccc(/C=N\NC(=O)c2ccc(Cn3cc(Br)c([N+](=O)[O-])n3)o2)o1	T cruzi repl 74
COc1cc(/C=N/NC(=O)Nc2cccc3nsnc23)cc(OC)c1OC	none (no result: Beta apoptosis, CSC inhib)
Cc1ccc(-n2c(-c3ccccc3)cc(/C=N/NC(=O)CC#N)c2-c2ccccc2)cc1	Beta apoptosis 123.4, T cruzi repl 65.4
O=C(NCC(c1cccnc1)N1CCN(c2ccc(F)cc2)CC1)c1ccc2c(c1)OCO2 (stereo not drawn)	T cruzi repl inconclusive
Cc1ccc(C(=O)NCC(=O)OCC(=O)Nc2ccccc2C#N)s1	none
CC(=O)N/C(=C\c1ccccc1)C(=O)OC/C=C/c1ccccc1	none
Cc1ccc(CNC(=O)CSCc2cccc(F)c2)cc1	Calb FLC 93.9
CC(C)C(=O)NC(c1cccc([N+](=O)[O-])c1)c1c(O)ccc2ccccc12 (stereo not drawn)	none (no result: CSC inhib)
CCOc1cccc(-c2c(C(=O)N/N=C(\C)c3ccccn3)nnn2-c2nonc2N)c1	HIF act 16, Calb FLC 82, T cruzi repl inconclusive (no result: Beta apoptosis)
CCC(OC(=O)c1ccco1)C(=O)NCc1ccc2c(c1)OCO2 (stereo not drawn)	none
CS(=O)(=O)c1nc(-c2ccco2)cc(C(F)(F)F)n1	Beta apoptosis 80.0, CSC inhib 112.0, T cruzi repl 54.9
